Results taken from article PMC4479701 (mBio, 2015).
Values after ≈ are worked out from the molar mass of the structure shown.

Legend:
C. neoformans [1] = test: Transmission electron microscopy, intracellular vesicles; type: cell-based; settings: 4 µg/ml, 6 h; untreated 0.33 ± 0.36
[2] = tested on: GlcCer synthesis in J774.16 cells; test: Labeling of mammalian cells with [3H]palmitate, TLC of GlcCer; type: cell-based, murine; settings: [3H]palmitate labeling, 6 h
Method in brief: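 J774.16 macrophages (5 × 10^6 cells/ml) adhered for 14 h in six-well plates. They were exposed for 4 h to test compound at the concentrations used for the fungal labeling, then given 30 µCi/ml [3H]palmitic acid for a further 2 h.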

J774 cells = test: In vitro toxicity; type: cell-based, murine
Method in brief: (§1)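 J774.16 murine macrophages were kept in DMEM with 10% FBS and 1% pen-strep, and used until passage eight. At passage 7, 10^5 cells/well were allowed to adhere for 14 h. Test compound was then added at 0.1 to 100 µg/ml, with drug-free wells as controls. Incubation at 37°C, 5% CO2.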

In vitro toxicity = type: cell-based, murine; settings: mouse, J774.16 macrophage cells
Method in brief: as §1

C. neoformans [3] = test: Synergism assay; type: cell-based
[4] = tested on: GlcCer synthesis in C. neoformans; test: In vivo labeling with [3H]palmitate, TLC of GlcCer; type: cell-based; settings: [3H]palmitate labeling
P. murina [5] = test: Murine pneumocystosis, corticosteroid-immunosuppressed; type: in vivo, mouse (C3H/HeN); settings: mice immunosuppressed with corticosteroids
Method in brief: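 Corticosteroid-immunosuppressed mice were infected with P. murina by cohousing with seed mice for 2 weeks. […] Treatment lasted 13 days. Lung homogenate slides were stained with Diff-Quik for trophic forms and cresyl echt violet for asci.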

Candida spp. = test: In vitro susceptibility; type: cell-based; settings: most Candida spp. examined
Method in brief: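 Inoculum prepared per CLSI M27-A3. Plates incubated at 37°C with 5% CO2 for 24 to 96 h. MIC was the lowest concentration inhibiting 50% of growth versus the drug-free control. Minimum fungicidal concentration was also measured: serial dilutions from wells were plated on YPD agar, and MFC was the lowest concentration yielding three or fewer colonies (99% of inoculum killed).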

C. neoformans [6] = test: Mouse model of cryptococcosis, intranasal infection; type: in vivo, mouse (CBA/J); settings: 1.2 mg/kg/day i.p.
Method in brief: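 Mice (10 per group) were infected by nasal inoculation of 20 µl containing 5 × 10^5 C. neoformans. Test compound was given i.p. at 1.2 mg/kg/day in 100 µl PBS with 0.4% DMSO, starting 2 h after inoculation. Survival followed up to 60 days. Organs of survivors were homogenized in 10 ml PBS, diluted serially 1:10, plated on YPD, and incubated at 30°C for 72 h for CFU.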

C. neoformans cells [7] = test: In vitro passages, development of resistance; type: cell-based; settings: 15 days of in vitro passages (120 generations), 10^6 cells/ml; data not shown
C. neoformans [8] = test: Mouse model of cryptococcosis, intravenous infection; type: in vivo, mouse (CBA/J); settings: 8 mice per group, vehicle 7.0 ± 1.1
[9] = tested on: sphingolipids of C. neoformans; test: Sphingolipid profiling by TLC and LC-MS; type: cell-based; settings: LC-MS; D0 data not shown
C. neoformans cells [10] = test: In vitro killing assay; type: cell-based
Method in brief: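 An overnight C. neoformans culture was washed in PBS and resuspended in HEPES-buffered YNB, pH 7.4. 2 × 10^4 cells were exposed to 1, 2 or 4 µg/ml test compound in 10 ml (0.4% DMSO final), at 37°C, 5% CO2, on a rotary shaker at 200 rpm. Aliquots taken at time points were diluted, plated on YPD, incubated 72 h at 30°C, and CFU counted.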

[11] = In vivo toxicity, blood work; parameters: species or system mouse (CBA/J)
Method in brief: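 Female CBA/J mice, 4 weeks old: five received 1.2 mg/kg/day test compound for 60 days, and three controls received a daily solvent injection. On day 60, blood was collected into one K2EDTA tube and one plain tube allowed to clot.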

C. albicans SC 5314 = test: Mouse model of invasive candidiasis; type: in vivo, mouse (CBA/J); settings: after 21 days of infection; 1.2 mg/kg/day i.p.; 8 mice per group
Method in brief: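 Female CBA/J mice, 8 weeks old (8 per group), were infected i.v. with 100 µl containing 10^5 C. albicans SC-5314. Test compound was given i.p. at 1.2 mg/kg/day in 100 µl PBS with 0.4% DMSO immediately after inoculation; untreated mice received vehicle. Survival was monitored. Organs of survivors were homogenized in 10 ml PBS, diluted tenfold, and plated on YPD at 30°C for 72 h for CFU.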

P. murina [12] = test: Murine pneumocystosis, CD4-depleted; type: in vivo, mouse (C3H/HeN); settings: 1.25 mg/kg/day
Method in brief: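 Twelve mice were CD4-depleted with 300 µg GK 1.5 antibody i.p. on days 1, 3 and 7. They were infected by exposure to P. murina-infected mice, then given 100 µg GK 1.5 i.p. weekly for 6 weeks. Treatment followed at 1.25 or 12.5 mg/kg/day for 14 days, with GK 1.5 continued; controls received vehicle.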

Cryptococcus neoformans = test: In vitro susceptibility testing; type: cell-based; settings: Cryptococcus neoformans

O=C(NN=Cc1ccc(O)c(Br)c1)c1cccc(Br)c1 [D0, 3-bromo-N′-(3-bromo-4-hydroxybenzylidene) benzohydrazide]
numbers of vesicles per square micrometer of cell surface area (C. neoformans [1]): 0.93 ± 0.54 | synthesis of mammalian GlcCer or other sphingolipids [2]: no significant changes | EC50/MIC80 selectivity index (J774 cells; J774 EC50 versus MIC): > 100 | selectivity index (EC50/MIC ratio) (J774 cells; macrophage cell line): > 50 | EC50 at 48 h (In vitro toxicity): 50 µg/mL (≈ 126 µM) | interaction category (C. neoformans [3]; combined with caspofungin): additive (additive effect, FIC = 1) | interaction category (C. neoformans [3]; combined with fluconazole): highly synergistic | interaction category (C. neoformans [3]; combined with tunicamycin): additive (additive effect, FIC = 1) | synthesis of GlcCer [4]: significantly inhibited | toxicity (P. murina [5]): some toxicity | in vitro susceptibility (Candida spp.): resistant | brain tissue burden (CFU) (C. neoformans [6]): eradication of fungal cells | lung tissue burden (CFU) (C. neoformans [6]): decrease of fungal load | mice surviving C. neoformans infection (C. neoformans [6]; up to 60 days, 10 mice per group): 70% | development of resistance (C. neoformans cells [7]): did not develop resistance | survival, days postinfection (C. neoformans [8]; 1.2 mg/kg/day i.p.): 10.5 ± 4.2 days | levels of C18 hydroxyceramide and its desaturated and methylated forms [9]: decreased | type of killing (C. neoformans cells [10]; time-kill assay, 37°C, 5% CO2, pH 7.4): time-dependent killing | dead cells (C. neoformans cells [10]; within 24 h): 100% | all other blood parameters for liver and kidney function ([11]; after 60 days of treatment): normal | tolerability in animals ([11]; mouse, in vivo): well tolerated | mice still alive (C. albicans SC 5314): 75% | survival (P. murina [12]): significantly improved survival | toxicity (P. murina [12]): no apparent signs of toxicity

C[C@@H]1[C@H](O)[C@@H](C)/C=C/C=C/C=C/C=C/C=C/C=C/C=C/[C@H](O[C@@H]2O[C@H](C)[C@@H](O)[C@H](N)[C@@H]2O)C[C@@H]2O[C@](O)(C[C@@H](O)C[C@@H](O)[C@H](O)CC[C@@H](O)C[C@@H](O)CC(=O)O[C@H]1C)C[C@H](O)[C@H]2C(=O)O [amphotericin B, reference compound]
survival, days postinfection (C. neoformans [8]; 1.2 mg/kg/day i.p.): 23.5 ± 6.5 days

OC(Cn1cncn1)(Cn1cncn1)c1ccc(F)cc1F [fluconazole, reference compound]
survival, days postinfection (C. neoformans [8]; 10 mg/kg/day i.p.): 10 ± 2 days | MIC (Cryptococcus neoformans): > 64 µg/mL
